In ChEMBL document CHEMBL1121595, “Fluoroprostaglandins: synthesis and biological evaluation of the methyl esters of (+)-12-fluoro-, (-)-ent-12-fluoro-, (+)-15-epi-fluoro-, and (-)-ent-15 epi-12-fluoroprostaglandin F2 alpha” (1980):

How the values were obtained:
[1] = system: Gerbillinae; test: The compound was evaluated for the gerbil colon contraction.; assay type: functional
[2] = system: Cricetinae gen. sp.; test: The compound was evaluated for the antifertility activity in hamster.; assay type: functional
In short: (§1)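 Pregnant hamsters (80–90 g), ten per compound, mated one male per female. A single subcutaneous dose in ethanol was given on day 5 of pregnancy. The minimum effective dose is the lowest dose per hamster per day that leaves no pregnancies in the group of ten. Relative potency was derived by comparing this dose with that of natural PGF2α.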

[3] = system: Cricetinae gen. sp.; test: The compound was evaluated for the hamster uterine contraction.; assay type: functional, Cricetulus griseus
[4] = system: Cricetinae gen. sp.; test: The compound was evaluated for the antifertility activity in hamster; no activity observed at 50 ug; assay type: functional, organism-based; conditions: Cricetulus griseus; in short: as §1

Structure (SMILES)	relative potency [1]	relative potency [2]	relative potency [3]	MED [4]
CCCCC[C@H](O)/C=C/[C@@]1(F)[C@H](O)C[C@H](O)[C@@H]1C/C=C\CCCC(=O)OC	0.001	12.5	0.28	
CCCCC[C@@H](O)/C=C/[C@@]1(F)[C@H](O)C[C@H](O)[C@@H]1C/C=C\CCCC(=O)OC	0.011	1	0.022	
CCCCC[C@@H](O)/C=C/[C@@]1(F)[C@H](C/C=C\CCCC(=O)OC)[C@H](O)C[C@@H]1O	0.001	0.17	0.004	
CCCCC[C@H](O)/C=C/[C@@]1(F)[C@H](C/C=C\CCCC(=O)OC)[C@H](O)C[C@@H]1O	0.0002		0.0002	No activity observed at 50 ug
CCCCC[C@H](O)/C=C/[C@@]1(F)[C@H](O)C[C@H](O)[C@@H]1C/C=C\CCCC(=O)O	0.23	25	0.65	
